pIC50: −log10 of the molar value. In brackets after ≈: the same amount, converted by molar mass. Activity calls are given as the source filed them.

The source of these data is ChEMBL document CHEMBL1155128, “Kinetic studies and bioactivity of potential manzamine prodrugs” (J Nat Prod, 2008).

Data set [1] deals with Plasmodium berghei. The data set is described as follows: Antimalarial activity as reduced parasitaemia at day 10 in Plasmodium berghei NK65 infected mice (Mus musculus) at 30 mg/kg peroral dose […] post infection. The format is functional. Also on record: scale not given: the % may be the effect or the level left. Particulars: route oral. In outline:
(§1)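 Peters 4-day suppressive test. Male Swiss Webster mice (18-20 g), 5 per group, infected ip with 2 X10^7 P. berghei NK-65 parasitized red cells. Compounds in 0.1N HCl given orally about 2 h post-infection, once daily on days 0-2; vehicle and β-arteether control groups. Parasitemia followed on Giemsa-stained tail blood smears up to day 28.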

Data set [2] can be described thus: Cytotoxicity against african green monkey Vero cells after 48 hrs by neutral red assay. It counts as cell-based. Particulars: chlorocebus sabaeus. The gist of the method:
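Vero monkey kidney cells seeded at 25,000 cells/well and grown 24 h, then given samples at several concentrations for 48 h. Viable cells were counted by neutral red. IC50 was taken from dose-response curves, with doxorubicin as positive control.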

Data set [3] has as its system Plasmodium berghei. As to the kind of experiment: Antimalarial activity as reduced parasitaemia at day 7 in Plasmodium berghei NK65 infected mice (Mus musculus) at 30 mg/kg peroral dose […] post infection. The format is functional. Set-up: scale not given: the % may be the effect or the level left. The note with it: route oral. In outline:
as §1

The subject of data set [4] is Plasmodium berghei. As to the kind of experiment: Antimalarial activity as reduced parasitaemia at day 14 in Plasmodium berghei NK65 infected mice (Mus musculus) at 10 mg/kg peroral dose […]. The format is functional. Also on record: scale not given: the % may be the effect or the level left. Particulars: route oral. The gist of the method: as §1
Data set [5] deals with Plasmodium berghei. As to the kind of experiment: Antimalarial activity as reduced parasitaemia on day 10 in Plasmodium berghei NK65 infected mice (Mus musculus) at 10 mg/kg peroral dose […] post infection. It counts as functional. Also on record: scale not given: the % may be the effect or the level left. Particulars: route oral. The gist of the method:
as §1

The subject of data set [6] is Mycobacterium intracellulare. As to the kind of experiment: Antimicrobial activity against Mycobacterium intracellular ATCC 23068. The format is functional, organism-based. In outline: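 M. intracellulare ATCC 23068 tested by a modified Franzblau method. […] Fluorescence read at 544ex/590em before and after incubation.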
In data set [7] the test system is Plasmodium berghei. The data set is described as follows: Antimalarial activity as reduced parasitaemia at day 14 in Plasmodium berghei NK65 infected mice (Mus musculus) at 30 mg/kg peroral dose once daily for 3 days post infection. Also on record: scale not given: the % may be the effect or the level left. The note with it: route oral.
For data set [8], the system named is Staphylococcus aureus. The data set is described as follows: Antimicrobial activity against methicillin-resistant Staphylococcus aureus ATCC 43300. It counts as functional, organism-based.
Data set [9] relates to Plasmodium berghei. The data set is described as follows: Antimalarial activity as reduced parasitaemia day 7 in Plasmodium berghei NK65 infected mice (Mus musculus) at 10 mg/kg peroral dose […] […]. The format is functional. Also on record: scale not given: the % may be the effect or the level left. The note with it: route oral. The gist of the method:
as §1

Data set [10] concerns Leishmania donovani. As to the kind of experiment: Antileishmanial activity against Leishmania donovani promastigotes after 72 hrs by almar blue assay. It counts as functional, organism-based.
Data set [11] concerns Candida albicans. As to the kind of experiment: Antimicrobial activity against Candida albicans ATCC 90028. It counts as functional, organism-based.
The subject of data set [12] is Vero. As to the kind of experiment: Cytotoxicity against african green monkey Vero cells at 4.76 ug/ml after 48 hrs by neutral red assay. It counts as functional, cell-based. Particulars: Chlorocebus sabaeus.
The test system of data set [13] is Plasmodium falciparum. The data set is described as follows: Antimalarial activity against chloroquine-sensitive Plasmodium falciparum D6 as LDH activity. The format is functional, organism-based. The gist of the method: (§2)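 Red cells infected with P. falciparum D6 or W2 (2% parasitemia, 2% hematocrit, RPMI 1640 with 10% human serum and 60 µg/mL amikacin) added to serially diluted samples. Gassed with 90% N2/5% O2/5% CO2 and held 37 °C for 72 h. Parasite LDH read with Malstat plus NBT/PES at 650 nm. IC50 from dose-response curves; artemisinin and chloroquine controls.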

Data set [14] deals with Plasmodium falciparum. As to the kind of experiment: Antimalarial activity against chloroquine-resistant Plasmodium falciparum W2 by LDH activity. It counts as functional, organism-based. The gist of the method: as §2
Data set [15] relates to Cryptococcus neoformans. As to the kind of experiment: Antimicrobial activity against Cryptococcus neoformans ATCC 90113. It counts as functional, organism-based.
Data set [16] deals with Glycogen synthase kinase-3 beta (Homo sapiens, UniProt P49841). As to the kind of experiment: Inhibition of GSK3-beta.
Chain of Glycogen synthase kinase-3 beta (P49841 whole entry): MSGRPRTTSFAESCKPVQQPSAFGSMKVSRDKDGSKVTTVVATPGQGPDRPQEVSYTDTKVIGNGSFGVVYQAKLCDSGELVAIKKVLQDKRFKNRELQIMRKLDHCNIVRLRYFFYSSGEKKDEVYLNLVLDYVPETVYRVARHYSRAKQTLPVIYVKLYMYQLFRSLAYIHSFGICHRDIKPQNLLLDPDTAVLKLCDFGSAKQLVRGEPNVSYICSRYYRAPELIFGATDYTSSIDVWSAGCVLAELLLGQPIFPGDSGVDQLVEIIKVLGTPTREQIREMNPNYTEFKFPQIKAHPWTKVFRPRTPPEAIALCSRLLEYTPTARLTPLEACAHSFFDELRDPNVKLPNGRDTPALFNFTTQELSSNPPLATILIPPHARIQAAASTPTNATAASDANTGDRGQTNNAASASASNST
Data set [17] concerns the target Glycogen synthase kinase-3 alpha (Homo sapiens, UniProt P49840). The data set is described as follows: Inhibition of GSK3alpha.

Chain of Glycogen synthase kinase-3 alpha (P49840 whole entry): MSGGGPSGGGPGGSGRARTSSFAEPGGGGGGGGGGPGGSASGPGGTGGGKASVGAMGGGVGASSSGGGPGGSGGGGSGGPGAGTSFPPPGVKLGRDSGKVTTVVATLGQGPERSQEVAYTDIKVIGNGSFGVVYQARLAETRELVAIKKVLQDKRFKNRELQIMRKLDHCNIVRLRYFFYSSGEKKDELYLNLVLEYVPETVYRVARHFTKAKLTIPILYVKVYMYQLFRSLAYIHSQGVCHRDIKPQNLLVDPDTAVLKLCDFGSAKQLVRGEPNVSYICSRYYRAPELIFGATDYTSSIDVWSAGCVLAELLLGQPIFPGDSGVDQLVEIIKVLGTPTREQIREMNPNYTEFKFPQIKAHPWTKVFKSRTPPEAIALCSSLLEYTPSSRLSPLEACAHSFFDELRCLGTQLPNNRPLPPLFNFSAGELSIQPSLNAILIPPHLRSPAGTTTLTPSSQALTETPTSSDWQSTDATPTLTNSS

As usually defined, the IC50 is the midpoint of a concentration-inhibition curve. For orientation: MIC means the lowest concentration found to suppress growth. One may read the IC90 as the point of the concentration-response curve where the effect stands at 90%. On to `Oc1cccc2c1[nH]c1c(C3=C[C@@]4(O)CC/C=C\CCCCN5CC[C@@H]3[C@]3(C[C@@H]6/C=C\CCCCN6[C@H]34)C5)nccc12`, for which the Activity in data set [1] turned out to be 83%; in [3] it was 100%; in data set [4], 32%; in data set [5], 35%; in [7], 67%; in [9], 57%. Also, the CC50 at 48 h in data set [2] was determined as 1.1 µg/mL (≈ 1.95 µM). Further, the values for the IC50 in data set [6], in [8] and in data set [11] were 0.25 µg/mL (≈ 0.443 µM), 6.5 µg/mL (≈ 11.5 µM) and 10 µg/mL (≈ 17.7 µM), respectively. For the same compound, the MIC in [6] stood at 0.31 µg/mL (≈ 0.549 µM); in [11], 5 µg/mL (≈ 8.85 µM). The compound also displayed a 90% effect concentration (IC90) in [10] of 11 µg/mL (≈ 19.5 µM).
`CC(=O)Oc1cccc2c1[nH]c1c(C3=C[C@@]4(OC(C)=O)CC/C=C\CCCCN5CC[C@@H]3[C@]3(C[C@@H]6/C=C\CCCCN6[C@H]34)C5)nccc12` [8,12-DIACETOXYMANZAMINE A]: in [12], the outcome was inactive. The 50% inhibitory concentration (IC50) in data set [13] was 1.3 µg/mL (≈ 2 µM); in data set [14], 1.2 µg/mL (≈ 1.85 µM); in [6], 4.5 µg/mL (≈ 6.94 µM); in data set [8], 2 µg/mL (≈ 3.08 µM); in data set [10] it was 16 µg/mL (≈ 24.7 µM); in data set [15] it was more than 20 µg/mL. The concentration for half-maximal inhibition (IC50) in data set [11] is more than 20 µg/mL. In addition, the MIC was 5 µg/mL (≈ 7.71 µM) in [8] and 10 µg/mL (≈ 15.4 µM) in [15]. Further, it took 35 µg/mL (≈ 53.9 µM) to reach the 90% level in data set [10] (IC90).
What is called MBC is the smallest concentration meeting the test's criterion for killing. For the compound `CC(=O)Oc1cccc2c1[nH]c1c(C3=C[C@@]4(O)CC/C=C\CCCCN5CC[C@@H]3[C@]3(C[C@@H]6/C=C\CCCCN6[C@H]34)C5)nccc12` [8-ACETOXYMANZAMINE A], the Activity came to 84% in [1]; 93% in [3]; 8% in data set [4]; 51% in [5]; 48% in [7]; 61% in data set [9]. In addition, the concentration for half-maximal inhibition (IC50) in data set [13] came to 0.0096 µg/mL (≈ 0.0158 µM); in data set [14] it was 0.03 µg/mL (≈ 0.0494 µM); in [6], 0.1 µg/mL (≈ 0.165 µM); in [8] it was 0.5 µg/mL (≈ 0.824 µM); in [10], 3.4 µg/mL (≈ 5.6 µM); in [15], 1.5 µg/mL (≈ 2.47 µM). In [11], this compound registered a half-maximal inhibitory concentration (IC50) of 1.5 µg/mL (≈ 2.47 µM). Further, the CC50 at 48 h in data set [2] (read-out: TC50) turned out to be 370 µg/mL (≈ 610 µM). The compound further returned an MBC in data set [6] of more than 20 µg/mL. Moreover, the minimum inhibitory concentration (MIC) in [6] came out at 0.16 µg/mL (≈ 0.264 µM); in [15], 2.5 µg/mL (≈ 4.12 µM); in data set [11] it was 2.5 µg/mL (≈ 4.12 µM). Further, the values for the MFC in data set [8], in [15] and in data set [11] were 20 µg/mL (≈ 33 µM), 5 µg/mL (≈ 8.24 µM) and 5 µg/mL (≈ 8.24 µM), respectively. In [10], this compound showed a 90% effect concentration (IC90) of 7 µg/mL (≈ 11.5 µM).
Take `COc1cccc2c1[nH]c1c(C3=C[C@@]4(O)CC/C=C\CCCCN5CC[C@@H]3[C@]3(C[C@@H]6/C=C\CCCCN6[C@H]34)C5)nccc12` [8-METHOXYMANZAMINE A]: the half-inhibitory concentration (IC50) in data set [13] was 0.037 µg/mL (≈ 0.0639 µM); in data set [14], 0.047 µg/mL (≈ 0.0812 µM); in data set [6], 0.15 µg/mL (≈ 0.259 µM); in [8], 0.55 µg/mL (≈ 0.95 µM); in data set [10] it was 5 µg/mL (≈ 8.64 µM); in data set [15], 2 µg/mL (≈ 3.46 µM). Further, the half-inhibitory concentration (IC50) in [11] worked out at 3 µg/mL (≈ 5.18 µM). Moreover, in [2] (read-out: TC50), the CC50 at 48 h came out at 980 µg/mL (≈ 1690 µM). Moreover, in data set [6], the MBC was 20 µg/mL (≈ 34.6 µM). Also, the MIC was 0.63 µg/mL (≈ 1.09 µM) in [6], more than 20 µg/mL in data set [8] and 10 µg/mL (≈ 17.3 µM) in [11]. For the same compound, the MFC in data set [8] and in [11] was more than 20 µg/mL in each case. In [10], this compound returned an IC90 of 24 µg/mL (≈ 41.5 µM).
Take `C[C@@H]1[C@H](O)[C@@H](C)/C=C/C=C/C=C/C=C/C=C/C=C/C=C/[C@H](O[C@@H]2O[C@H](C)[C@@H](O)[C@H](N)[C@@H]2O)C[C@@H]2O[C@](O)(C[C@@H](O)C[C@@H](O)[C@H](O)CC[C@@H](O)C[C@@H](O)CC(=O)O[C@H]1C)C[C@H](O)[C@H]2C(=O)O` [AMPHOTERICIN B]: in [10], 0.4 µg/mL (≈ 0.433 µM) corresponded to half-maximal inhibition (IC50) and the IC90 is 0.36 µg/mL (≈ 0.39 µM). Moreover, in data set [15], half-maximal inhibition (IC50) required 1 µg/mL (≈ 1.08 µM), the MFC turned out to be 2.5 µg/mL (≈ 2.71 µM) and the MIC amounted to 2.5 µg/mL (≈ 2.71 µM). In data set [11], this compound yielded a concentration for half-maximal inhibition (IC50) of 0.1 µg/mL (≈ 0.108 µM) and an MIC of 0.63 µg/mL (≈ 0.682 µM).
For the compound `C[C@@H]1CC[C@H]2[C@@H](C)C(=O)O[C@@H]3O[C@@]4(C)CC[C@@H]1[C@]32OO4` [ARTEMISININ], the results for the concentration for half-maximal inhibition (IC50) in data set [13] and in [14] were 0.0043 µg/mL (≈ 0.0152 µM) and 0.0044 µg/mL (≈ 0.0156 µM), respectively.
In [6], `O=C(O)c1cn(C2CC2)c2cc(N3CCNCC3)c(F)cc2c1=O` [CIPROFLOXACIN] registered a minimal bactericidal concentration (MBC) of more than 20 µg/mL and an MIC of 0.5 µg/mL (≈ 1.51 µM). Moreover, in data set [8], the MFC stood at 1 µg/mL (≈ 3.02 µM) and 0.25 µg/mL (≈ 0.754 µM) was the least that counted as inhibitory (MIC).
Broadly, the pIC50 is −log10 of the IC50, conventionally taken in molar units. With `O[C@]12C=C(c3nccc4c3[nH]c3ccccc34)[C@@H]3CCN(CCCC/C=C\CC1)C[C@@]31C[C@@H]3/C=C\CCCCN3[C@H]12` [MANZAMINE A], the pIC50 in [16] is 5.00; in data set [17], 4.60. Moreover, the CC50 at 48 h in [2] (read-out: TC50) amounted to 680 µg/mL (≈ 1240 µM). Also, half-maximal inhibition in data set [14] (IC50) was put at 0.005 µg/mL (≈ 0.00911 µM). The Activity in data set [4] was 90%; in data set [5], 100%; in [9], 100%. Besides, the minimal inhibitory concentration (MIC) in data set [6] amounted to 0.63 µg/mL (≈ 1.15 µM); in [15] it was 10 µg/mL (≈ 18.2 µM). The same compound gave a 90% effect concentration (IC90) in data set [10] of 1.8 µg/mL (≈ 3.28 µM).
As for `N=C(N)c1ccc(OCCCCCOc2ccc(C(=N)N)cc2)cc1` [PENTAMIDINE], in [10], 0.9 µg/mL (≈ 2.64 µM) corresponded to half-maximal inhibition (IC50) and the IC90 was found to be 1.8 µg/mL (≈ 5.29 µM).
